KCNK3 inh: human KCNK3 channel inhibition, primary screen | O14649 | CHO-KCNK3 thallium flux, FluxOR fluorescence; hits give low values | B-score at 10 µM | hit rate 0.84% among 340,000 | AID 602410;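 active means B-score under library mean minus 4 SD, starting fluorescence ratio at most library mean plus 5 SD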;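 further: more negative B-score means stronger inhibition of thallium flux through KCNK3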
Kir21 block: inhibitors of mouse Kir2.1 inward-rectifier potassium channel; P35561; HEK293-Kir2.1, FluxOR thallium flux fluorescence; hits give low values; B-score at 10 µM; hit rate 0.85% among 310,000; AID 1672;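 active means fluorescence ratio B-score at or below minus 3 SD of library scores, with starting-brightness B-score within 2 SD, cut at about -4.2 in these data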;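 further: channel flux triggered by added potassium and thallium sulfate stimulus; B-score of peak minus minimum fluorescence over baseline after thallium stimulus; more negative B-score means stronger Kir2.1 block with less thallium influx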
hERG rescue: hERG (human) protection from proarrhythmic block. activation (rescue from dofetilide block), less the hit threshold, % at 10 µM. Q12809. AID 1511. CHO-hERG, FluxOR thallium flux, dofetilide IC70 present. hit rate 0.51% among 310,000;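 active means activation above the mean of controls blocked by dofetilide plus 5 SD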;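 further: thallium influx through hERG after potassium depolarization seen as dye fluorescence rise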
KCNK9 inh-1: inhibitors of human KCNK9 two-pore domain potassium channel. B-score at 10 µM. hit rate 1.2% among 310,000. HEK293 KCNK9, FluxOR thallium flux fluorescence; hits give low values. AID 488922;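 active means ratio B-score over 3 SD below the library mean, with starting fluorescence within 5 SD of its mean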;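 further: negative B-score means less thallium flux so channel inhibition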
Target sequence (Q9NPC2 whole entry, looked up, the tested form may be a part): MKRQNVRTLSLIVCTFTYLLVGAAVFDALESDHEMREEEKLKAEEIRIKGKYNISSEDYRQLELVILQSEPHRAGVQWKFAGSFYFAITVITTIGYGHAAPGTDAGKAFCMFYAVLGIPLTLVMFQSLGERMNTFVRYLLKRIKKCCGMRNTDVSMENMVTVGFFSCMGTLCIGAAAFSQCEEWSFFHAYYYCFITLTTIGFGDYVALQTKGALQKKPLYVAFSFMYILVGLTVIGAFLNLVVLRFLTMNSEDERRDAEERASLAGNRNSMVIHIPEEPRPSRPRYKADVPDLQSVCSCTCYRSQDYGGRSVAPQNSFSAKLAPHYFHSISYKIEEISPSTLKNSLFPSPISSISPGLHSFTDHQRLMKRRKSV
KCNQ1 pot: potentiators or activators of human KCNQ1 potassium channel; B-score at 10 µM; AID 2648; hit rate 0.35% among 310,000; P51787; CHO-K1 KCNQ1, thallium flux FluxOR fluorescence; hits give high values;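 active means fluorescence ratio B-score, a plate-corrected score, at least three library SD, with initial intensity B-score within 5 SD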
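Assay system: stable KCNQ1 CHO-K1 line; medium: assay buffer, equal DMSO in all wells; timing: 90 min dye loading and 20 min compound exposure, both at room temperature; technique: kinetic FluxOR thallium fluorescence, 10-s 1-Hz baseline, 110-s post-stimulus read; read-out basis: B score of baseline-normalized fluorescence ratio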
KCNQ1 block: inhibitors of human KCNQ1 potassium channel | P51787 | CHO-K1 KCNQ1, FluxOR thallium flux fluorescence; hits give high values | B-score at 10 µM | hit rate 1.3% among 310,000;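 active means compounds whose thallium flux B-score, printed positive for inhibition, exceeds three library SD while starting fluorescence stays within three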;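 further: channel opened by potassium depolarization with thallium stimulus after 20 min compound exposure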
hERG ctr: blocks human hERG, in counter-screen for Kir2.1 inhibitors; inhibition, % at 10 µM; AID 2236; hERG-expressing cells, thallium flux; hit rate 20% among 320; shares compounds with Kir21 block;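 further: host cells are CHO cells stably expressing hERG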
KCNK9 inh-2: selectivity of Kir2.1 inhibitors: effect on human KCNK9; inhibition, % at 10 µM; hit rate 5% among 320; KCNK9-expressing cells, ion flux inhibition; AID 2329; shares compounds with Kir21 block
Kir2-1 patch inh: blocks mouse Kir2.1 current in automated electrophysiology. hit rate 71% among 320. shares compounds with Kir21 block. Kir2.1 cells, automated patch-clamp current inhibition. inhibition, % at 25 µM
An asterisk follows results filed as active; i = inactive; / = no result shown. Rows were chosen to be rich in hits. Some 3.7% of all compounds tested hit in one or more screens of this group. Unless noted, how the calls were made is not given here.

SMILES	KCNK3 inh	Kir21 block	hERG rescue	KCNK9 inh-1	KCNQ1 pot	KCNQ1 block	hERG ctr	KCNK9 inh-2	Kir2-1 patch inh
Cc1ccc(CNCC(O)(c2ccccc2)c2ccccc2)cc1	i	-9.2*	-10	i	i	i	i	i	i
COc1ccc(-c2nnc(SCC(=O)c3ccc(C)o3)o2)cc1	i	0.72	-1	i	i	i	/	/	/
COc1cc(C)ccc1OCCCCNCc1ccccc1	i	-5.8*	-4	i	i	i	i	i	37%*
O=C(O)CCSSCCC(=O)O	i	/	/	/	/	/	/	/	/
O=C(O)COc1ccccc1/C=N/NC(=O)CSc1nc2ccccc2n1Cc1ccccc1Cl	i	2.8	-2	i	i	i	i	i	i
Cc1cc(SCC(=O)OCC(=O)N2CCCC2=O)c(C)cc1Br	i	6.5	-7	i	i	i	i	i	i
Cc1cc(C)c(C(=O)N2CCCC(N3CCN(c4cccc(C(F)(F)F)c4)CC3)C2)o1 (centres undefined)	i	1.2	-16	i	i	i	/	/	/
CC(C)CCn1c2ccccc2c2cc(CC(N)=O)ccc21	i	4	-6	i	i	i	i	i	i
C[C@H](NC(N)=O)C(=O)N1CCN(S(=O)(=O)c2ccc3ccccc3c2)CC1	i	0.72	-6	i	i	i	/	/	/
COc1ccc(Oc2c(-c3ccc(O)cc3O)n[nH]c2C)cc1	i	-5.7*	-10	i	i	i	i	i	0.2%*
CCCc1ccccc1OCCNS(=O)(=O)c1cc2c(cc1C)OCC(=O)N2	i	-6.5*	-18	i	i	i	i	i	i
COc1cc(CNCc2ccccn2)ccc1OCc1ccc(Cl)cc1Cl	i	-6*	-22	i	i	i	65%*	i	34%*
CC(C(=O)NCCc1ccccc1)N1c2cccc3cccc(c23)S1(=O)=O (centres undefined)	i	-3.9	-7	i	i	i	/	/	/
O=C(COc1ccccc1F)N1CCCc2ccccc21	i	1.9	-7	i	i	i	/	/	/
CN1CCc2c(n(CC(O)CNCc3ccccc3)c3ccccc23)C1=O (centres undefined)	i	-6*	-8	i	i	i	i	31%*	i
CCN(Cc1ccccc1)S(=O)(=O)c1ccc2c(c1)NC(=O)CS2	i	-5.8*	-10	i	i	i	i	i	i
Cn1c(-c2ccccc2)cnc1NCc1ccc(-c2ccccc2)cc1	i	1.8	-13	i	i	i	/	/	/
CC(C)C(NC(=O)C1CCCCC1)C(=O)NCCc1ccccc1 (centres undefined)	i	-0.88	-4	i	i	i	/	/	/
CC(C)CN(C(=O)COC(=O)CNC(=O)c1sc2ccccc2c1Cl)C1CCS(=O)(=O)C1 (centres undefined)	i	5.5	-16	i	i	i	i	i	i
C=CCn1c(SCc2cccc(C#N)c2)nnc1-c1ccccc1O	i	-5.9*	-5	i	i	i	i	i	24%*
O=C(O)c1ccc(N=Nc2c(O)[nH]c3ccccc23)cc1	i	0	-17	i	i	i	/	/	/
COc1ccccc1N(Cc1ccccc1)S(=O)(=O)c1cccc(C(=O)Nc2cccc(C)n2)c1	i	1	-7	i	i	i	/	/	/
Cn1nc(C(=O)OCC(=O)Nc2ccc(SC(F)F)cc2)c2ccccc2c1=O	i	/	/	/	/	/	/	/	/
CC(O)CNCCCOc1cccc(Oc2ccccc2)c1 (centres undefined)	i	-7.6*	-5	i	i	i	i	i	77%*
COc1ccc(-c2oc3c4c(cc(OC)c3c(=O)c2CC=C(C)C)OC(C)(C)C=C4)c(OC)c1	/	-0.77	-20	i	i	i	/	/	/
CCOC(=O)C(NS(=O)(=O)c1ccc(Br)cc1)C(C)C (centres undefined)	i	-8.5*	-10	i	i	i	i	i	49%*

Source: PubChem
